Data on one molecule can be found in ChEMBL document CHEMBL4229410, “Facile construction of fused benzimidazole-isoquinolinones that induce cell-cycle arrest and apoptosis in colorectal cancer cells” (Bioorg Med Chem, 2018).

For data set [1], the system named is HT-29. As to the kind of experiment: Cell cycle arrest in human HT-29 cells assessed as accumulation at S-phase at 50 uM after 48 hrs by propidium iodide staining based flow cytometry (reference value: 37.82%). Format: functional.
Data set [2] has as its system HT-29. Put plainly: Down regulation of CDK1 expression in human HT-29 cells after 48 hrs by Western blot analysis. Format: functional, cell-based. The method, boiled down:
(§1)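 HT29 or SW620 cells were treated at 0, 25, 50 and 75 μM for 48 h and lysed in RIPA with protease and phosphatase inhibitors. Protein was quantified by BCA. 50 μg lysate was run on 8–15% SDS-PAGE and transferred to PVDF. Blocking was 5% BSA/TBST for 2 h; primary antibodies were applied overnight at 4 °C, then HRP secondary 1 h at room temperature.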

Data set [3] relates to SW-620. Put plainly: Induction of apoptosis in human SW620 cells assessed as increase in apoptotic bodies after 48 hrs by Hoechst 33342 staining based fluorescence microscopic analysis. Format: functional, cell-based.
Data set [4] deals with SW-620. Put plainly: Induction of apoptosis in human SW620 cells assessed as late apoptotic cells at 25 uM after 48 hrs by Annexin-V-FITC/propidium iodide staining based flow cytometry (reference value: 1.2%). Format: functional.
In data set [5] the test system is HT-29. As to the kind of experiment: Induction of apoptosis in human HT-29 cells assessed as early apoptotic cells at 25 uM after 48 hrs by Annexin-V-FITC/propidium iodide staining based flow cytometry (reference value: 1%). The class given is functional.
Data set [6] has as its system HT-29. Put plainly: Induction of apoptosis in human HT-29 cells assessed as late apoptotic cells at 75 uM after 48 hrs by Annexin-V-FITC/propidium iodide staining based flow cytometry (reference value: 4.1%). The class given is functional.
The species named for data set [7] is Homo sapiens. Put plainly: Inhibition of PI3K in human SW620 cells assessed as reduction in AKT phosphorylation at S473 residue up to 75 uM after 48 hrs by Western blot analysis. The class given is cell-based.
Data set [8] concerns SW-620. Put plainly: Effect on total AKT expression in human SW620 cells up to 75 uM after 48 hrs by Western blot analysis. The class given is ADME, cell-based. The note with it: sw-620, 48 h. The method, boiled down:
as §1

The subject of data set [9] is HT-29. As to the kind of experiment: Inhibition of PI3K in human HT-29 cells assessed as reduction in AKT phosphorylation at T308 residue up to 75 uM after 48 hrs by Western blot analysis. The class given is cell-based.
Data set [10] has as its target Serine/threonine-protein kinase mTOR (Homo sapiens) (UniProt P42345). Put plainly: Inhibition of mTOR in human SW620 cells assessed as reduction in 4EBP1 phosphorylation up to 75 uM after 48 hrs by Western blot analysis. The class given is cell-based.
The subject of data set [11] is Epidermal growth factor receptor (Homo sapiens), P00533 [L858R]. As to the kind of experiment: Inhibition of partial length human EGFR (R669 to V1011 residues) L858R mutant expressed in bacterial expression system assessed as residual activity at 5 uM by KINOMEscan assay relative to control.
In data set [12] the target is Fibroblast growth factor receptor 2 (Homo sapiens, UniProt P21802). As to the kind of experiment: Inhibition of partial length human FGFR2 (D457 to E769 residues) expressed in bacterial expression system assessed as residual activity at 5 uM by KINOMEscan assay relative to control.
In data set [13] the target is Receptor-type tyrosine-protein kinase FLT3 (Homo sapiens) (UniProt P36888). As to the kind of experiment: Inhibition of human FLT3 (V592 to Y969 residues) expressed in bacterial expression system assessed as residual activity at 5 uM by KINOMEscan assay relative to control.
In data set [14] the target is Tyrosine-protein kinase JAK3 (Homo sapiens) (UniProt P52333). As to the kind of experiment: Inhibition of human JAK3 JH1 catalytic domain (I781 to S1124 residues) expressed in mammalian expression system assessed as residual activity at 5 uM by KINOMEscan assay relative to control.
Data set [15] deals with Ribosomal protein S6 kinase alpha-3 (Homo sapiens, UniProt P51812). Put plainly: Inhibition of human N-terminal RSK2 kinase domain 1 (M1 to D394 residues) expressed in mammalian expression system assessed as residual activity at 5 uM by KINOMEscan assay relative to control.
Data set [16] concerns the target Angiopoietin-1 receptor (Homo sapiens, UniProt Q02763). As to the kind of experiment: Inhibition of human TIE2 (N804 to T1112 residues) expressed in bacterial expression system assessed as residual activity at 5 uM by KINOMEscan assay relative to control.
Data set [17] concerns the target Serine/threonine-protein kinase Chk1 (Homo sapiens, UniProt O14757). As to the kind of experiment: Binding affinity to human CHEK1 (M1 to G289 residues) expressed in bacterial expression system by KINOMEscan assay.
The target of data set [18] is Receptor tyrosine-protein kinase erbB-2 (Homo sapiens, UniProt P04626). Put plainly: Binding affinity to human ERBB2 (K646 to V1225 residues) expressed in mammalian expression system by KINOMEscan assay.
The target of data set [19] is Mitogen-activated protein kinase 10 (Homo sapiens, UniProt P53779). As to the kind of experiment: Binding affinity to human JNK3 (V28 to Q422 residues) expressed in mammalian expression system by KINOMEscan assay.
Data set [20] deals with Phosphatidylinositol 4,5-bisphosphate 3-kinase catalytic subunit alpha isoform (Homo sapiens, UniProt P42336). Put plainly: Binding affinity to human PIK3CA (R108 to N1068 residues) expressed in mammalian expression system by KINOMEscan assay.
For data set [21], the target named is Serine/threonine-protein kinase 32C (Homo sapiens, UniProt Q86UX6). As to the kind of experiment: Binding affinity to human YANK3 (M68 to G486 residues) expressed in bacterial expression system by KINOMEscan assay.
The target of data set [22] is Tyrosine-protein kinase ZAP-70 (Homo sapiens, UniProt P43403). Put plainly: Binding affinity to human ZAP70 (D20 to G299 residues) expressed in mammalian expression system by KINOMEscan assay.

Structures are written as SMILES. Activity calls are given as the source filed them. The calls are words filed in the database; no cut-off is given here. Some results are limits rather than exact numbers.

Sequence of Tyrosine-protein kinase JAK3 (Homo sapiens) (P52333 whole entry, the tested form may be a part): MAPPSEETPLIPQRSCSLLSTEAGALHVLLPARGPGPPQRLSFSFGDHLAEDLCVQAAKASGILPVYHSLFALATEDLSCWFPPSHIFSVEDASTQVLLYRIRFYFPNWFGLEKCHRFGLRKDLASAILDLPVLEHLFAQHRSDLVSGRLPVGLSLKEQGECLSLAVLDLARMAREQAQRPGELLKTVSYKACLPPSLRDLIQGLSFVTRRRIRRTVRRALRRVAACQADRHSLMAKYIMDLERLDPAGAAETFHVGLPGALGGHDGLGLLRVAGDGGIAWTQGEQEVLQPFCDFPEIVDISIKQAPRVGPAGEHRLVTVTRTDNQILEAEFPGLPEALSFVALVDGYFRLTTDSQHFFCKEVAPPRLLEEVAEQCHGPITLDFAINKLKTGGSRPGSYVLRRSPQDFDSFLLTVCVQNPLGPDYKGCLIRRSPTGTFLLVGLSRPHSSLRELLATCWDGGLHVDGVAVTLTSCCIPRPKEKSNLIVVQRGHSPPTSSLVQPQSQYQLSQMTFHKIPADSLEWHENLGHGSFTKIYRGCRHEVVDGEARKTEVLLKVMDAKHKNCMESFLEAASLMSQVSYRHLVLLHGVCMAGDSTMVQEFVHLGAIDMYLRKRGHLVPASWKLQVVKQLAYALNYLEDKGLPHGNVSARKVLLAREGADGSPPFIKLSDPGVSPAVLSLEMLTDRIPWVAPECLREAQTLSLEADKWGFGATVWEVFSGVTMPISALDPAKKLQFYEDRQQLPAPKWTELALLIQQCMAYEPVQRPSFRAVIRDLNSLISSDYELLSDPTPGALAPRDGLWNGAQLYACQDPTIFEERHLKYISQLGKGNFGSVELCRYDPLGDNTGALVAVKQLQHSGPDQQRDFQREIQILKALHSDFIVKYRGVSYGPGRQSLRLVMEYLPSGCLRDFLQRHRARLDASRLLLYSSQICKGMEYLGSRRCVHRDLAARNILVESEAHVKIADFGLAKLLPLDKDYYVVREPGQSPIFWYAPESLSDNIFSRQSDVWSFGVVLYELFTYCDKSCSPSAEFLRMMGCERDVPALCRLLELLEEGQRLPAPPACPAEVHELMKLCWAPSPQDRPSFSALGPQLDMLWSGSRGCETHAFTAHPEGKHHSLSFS
Sequence of Receptor tyrosine-protein kinase erbB-2 (P04626 whole entry, the tested form may be a part): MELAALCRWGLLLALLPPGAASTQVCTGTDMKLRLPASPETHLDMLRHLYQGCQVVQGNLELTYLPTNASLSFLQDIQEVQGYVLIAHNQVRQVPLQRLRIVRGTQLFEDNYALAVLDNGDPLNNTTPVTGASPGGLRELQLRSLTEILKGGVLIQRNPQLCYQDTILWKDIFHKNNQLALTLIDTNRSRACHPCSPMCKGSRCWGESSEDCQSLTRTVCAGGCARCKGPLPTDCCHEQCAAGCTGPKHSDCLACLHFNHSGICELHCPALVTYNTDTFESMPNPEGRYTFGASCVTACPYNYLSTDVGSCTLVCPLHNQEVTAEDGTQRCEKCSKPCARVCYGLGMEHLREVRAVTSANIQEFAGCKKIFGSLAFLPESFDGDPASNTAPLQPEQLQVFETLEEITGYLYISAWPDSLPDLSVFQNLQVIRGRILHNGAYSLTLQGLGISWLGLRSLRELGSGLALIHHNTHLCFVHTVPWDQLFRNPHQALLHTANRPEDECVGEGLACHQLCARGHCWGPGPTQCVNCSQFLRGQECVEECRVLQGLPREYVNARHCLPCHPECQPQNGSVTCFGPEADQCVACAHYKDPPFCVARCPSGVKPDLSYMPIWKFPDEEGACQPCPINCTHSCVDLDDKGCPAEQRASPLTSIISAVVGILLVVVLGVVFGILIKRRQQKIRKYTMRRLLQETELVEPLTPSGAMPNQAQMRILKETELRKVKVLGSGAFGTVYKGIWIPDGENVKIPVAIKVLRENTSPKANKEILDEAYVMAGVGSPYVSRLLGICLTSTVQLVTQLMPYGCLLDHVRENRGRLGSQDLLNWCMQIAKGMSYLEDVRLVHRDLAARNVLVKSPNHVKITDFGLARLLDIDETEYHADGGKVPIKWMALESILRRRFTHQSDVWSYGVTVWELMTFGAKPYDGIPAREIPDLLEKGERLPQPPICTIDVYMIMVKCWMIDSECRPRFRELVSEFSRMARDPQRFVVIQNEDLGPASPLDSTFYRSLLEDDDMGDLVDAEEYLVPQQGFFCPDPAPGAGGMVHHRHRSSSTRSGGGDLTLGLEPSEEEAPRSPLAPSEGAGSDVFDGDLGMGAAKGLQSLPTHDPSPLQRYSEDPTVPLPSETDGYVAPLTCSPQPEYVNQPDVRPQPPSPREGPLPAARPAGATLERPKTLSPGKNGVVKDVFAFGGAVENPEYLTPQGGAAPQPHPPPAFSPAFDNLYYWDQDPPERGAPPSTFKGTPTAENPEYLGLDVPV
Sequence of Serine/threonine-protein kinase 32C (Q86UX6 whole entry, the tested form may be a part): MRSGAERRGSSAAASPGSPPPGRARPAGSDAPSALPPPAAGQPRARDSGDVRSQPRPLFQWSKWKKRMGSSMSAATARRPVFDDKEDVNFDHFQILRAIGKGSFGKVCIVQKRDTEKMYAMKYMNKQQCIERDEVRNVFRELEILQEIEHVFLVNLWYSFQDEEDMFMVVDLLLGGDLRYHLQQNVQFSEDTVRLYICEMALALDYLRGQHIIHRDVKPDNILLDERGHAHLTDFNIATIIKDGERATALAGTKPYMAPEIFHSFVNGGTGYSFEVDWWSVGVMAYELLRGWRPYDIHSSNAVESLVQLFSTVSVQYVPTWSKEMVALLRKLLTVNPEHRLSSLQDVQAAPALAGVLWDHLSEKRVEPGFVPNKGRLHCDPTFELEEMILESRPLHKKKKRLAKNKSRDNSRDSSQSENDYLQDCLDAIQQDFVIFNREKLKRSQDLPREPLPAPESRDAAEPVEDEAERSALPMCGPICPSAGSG
Sequence of Serine/threonine-protein kinase Chk1 (O14757 whole entry, the tested form may be a part): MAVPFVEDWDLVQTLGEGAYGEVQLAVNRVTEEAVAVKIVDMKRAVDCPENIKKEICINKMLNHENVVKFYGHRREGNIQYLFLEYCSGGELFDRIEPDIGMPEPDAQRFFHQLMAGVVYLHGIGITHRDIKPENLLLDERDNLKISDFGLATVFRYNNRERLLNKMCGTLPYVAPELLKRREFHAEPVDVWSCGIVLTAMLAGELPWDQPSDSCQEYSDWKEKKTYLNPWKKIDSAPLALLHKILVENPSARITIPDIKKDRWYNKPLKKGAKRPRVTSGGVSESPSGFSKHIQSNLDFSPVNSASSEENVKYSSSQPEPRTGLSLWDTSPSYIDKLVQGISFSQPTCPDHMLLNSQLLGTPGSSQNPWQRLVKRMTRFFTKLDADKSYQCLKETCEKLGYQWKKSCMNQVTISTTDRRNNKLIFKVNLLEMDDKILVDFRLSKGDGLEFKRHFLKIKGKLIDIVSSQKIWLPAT
Sequence of Mitogen-activated protein kinase 10 (P53779 whole entry, the tested form may be a part, canonical isoform): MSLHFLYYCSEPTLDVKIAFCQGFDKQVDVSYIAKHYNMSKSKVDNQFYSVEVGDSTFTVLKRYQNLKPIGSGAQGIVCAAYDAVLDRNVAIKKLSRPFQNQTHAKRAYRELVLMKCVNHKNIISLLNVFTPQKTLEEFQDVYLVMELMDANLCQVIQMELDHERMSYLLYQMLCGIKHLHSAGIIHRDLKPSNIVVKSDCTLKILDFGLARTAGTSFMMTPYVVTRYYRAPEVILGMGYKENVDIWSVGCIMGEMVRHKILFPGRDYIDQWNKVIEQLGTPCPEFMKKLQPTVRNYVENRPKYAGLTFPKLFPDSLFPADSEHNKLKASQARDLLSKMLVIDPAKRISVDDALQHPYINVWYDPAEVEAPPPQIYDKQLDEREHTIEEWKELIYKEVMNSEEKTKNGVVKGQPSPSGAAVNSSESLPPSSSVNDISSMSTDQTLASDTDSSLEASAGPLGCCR
Sequence of Tyrosine-protein kinase ZAP-70 (P43403 whole entry, the tested form may be a part): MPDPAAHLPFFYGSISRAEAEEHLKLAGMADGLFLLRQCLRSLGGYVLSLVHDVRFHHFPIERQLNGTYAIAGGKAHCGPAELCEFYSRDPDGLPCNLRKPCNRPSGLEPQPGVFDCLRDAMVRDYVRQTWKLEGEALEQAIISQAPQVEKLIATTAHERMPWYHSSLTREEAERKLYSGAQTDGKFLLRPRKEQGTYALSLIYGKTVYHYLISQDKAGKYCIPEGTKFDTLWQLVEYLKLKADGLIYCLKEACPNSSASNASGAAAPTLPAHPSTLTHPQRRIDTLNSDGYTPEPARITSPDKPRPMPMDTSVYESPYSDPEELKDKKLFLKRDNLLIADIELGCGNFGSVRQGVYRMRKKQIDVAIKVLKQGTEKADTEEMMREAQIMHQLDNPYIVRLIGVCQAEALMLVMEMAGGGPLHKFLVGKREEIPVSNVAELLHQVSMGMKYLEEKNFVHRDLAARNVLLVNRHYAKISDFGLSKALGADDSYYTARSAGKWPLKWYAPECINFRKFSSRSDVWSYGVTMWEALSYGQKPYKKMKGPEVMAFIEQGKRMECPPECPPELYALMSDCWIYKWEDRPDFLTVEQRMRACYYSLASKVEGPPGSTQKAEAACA

As to `CC(C)CN(C(=O)c1cccnc1)c1c2ccccc2c(=O)n2c1[nH]c1ccccc12`, the Activity in [1] was 35.86%; in data set [2] it was “Dose-dependent effect”; in data set [3] it was “Dose-dependent effect”; in data set [4], 4.1%; in data set [5] it was 0.9%; in data set [6], 31.1%. In addition, the Activity entry is “Non-Toxic” in data set [8]; 92% in [11]; 76% in [12]; 98% in data set [13]; 73% in data set [14]; 91% in data set [15]. Also, the Activity in [16] stood at 88%. The inhibition entry in [7], in data set [9] and in [10] was “Active” throughout. Further, the Kd in data set [17], in [18], in [19], in data set [20], in [21] and in [22] was at least 5 µM each time.
